Source: PubChem BioAssay
hERG protect: hERG rescue from dofetilide block, primary screen, cell-based, CHO-hERG, FluxOR thallium flux, dofetilide IC70 | Voltage-gated inwardly rectifying potassium channel KCNH2 (Homo sapiens), Q12809 | dofetilide IC70 present | activation (rescue from dofetilide block), less the hit threshold, % at 10 µM | 310,000 tested, 0.51% active | AID 1511, 2009;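 active = activation above the mean of controls blocked by dofetilide plus 5 SD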;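 note: thallium influx through hERG after potassium depolarization seen as dye fluorescence rise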
KCNK3 inh: human KCNK3 channel inhibitors, primary screen, CHO cells, FluxOR thallium flux, B-score; Potassium channel subfamily K member 3 (Homo sapiens), O14649; FluxOR fluorescence; active compounds read low; B-score at 10 µM; 340,000 tested, 0.84% active; AID 602410, 2012;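 active = B-score under library mean minus 4 SD, starting fluorescence ratio at most library mean plus 5 SD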;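 note: more negative B-score means stronger inhibition of thallium flux through KCNK3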
Kir21 block: inhibitors of mouse Kir2.1 inward-rectifier potassium channel | Inward rectifier potassium channel 2 (Mus musculus), P35561 | HEK293-Kir2.1, FluxOR thallium flux fluorescence; active compounds read low | B-score at 10 µM | 310,000 tested, 0.85% active | AID 1672, 2009;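 active = fluorescence ratio B-score at or below minus 3 SD of library scores, with starting-brightness B-score within 2 SD, cut at about -4.2 in these data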;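 note: channel flux triggered by added potassium and thallium sulfate stimulus; B-score of peak minus minimum fluorescence over baseline after thallium stimulus; more negative B-score means stronger Kir2.1 block with less thallium influx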
KCNK9 inh: KCNK9 potassium channel inhibitors, primary screen, HEK293 cells, thallium flux | FluxOR thallium flux fluorescence; active compounds read low | B-score at 10 µM | 310,000 tested, 1.2% active;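 active = ratio B-score over 3 SD below the library mean, with starting fluorescence within 5 SD of its mean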;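 note: negative B-score means less thallium flux so channel inhibition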
Target sequence (Q9NPC2 whole entry, looked up): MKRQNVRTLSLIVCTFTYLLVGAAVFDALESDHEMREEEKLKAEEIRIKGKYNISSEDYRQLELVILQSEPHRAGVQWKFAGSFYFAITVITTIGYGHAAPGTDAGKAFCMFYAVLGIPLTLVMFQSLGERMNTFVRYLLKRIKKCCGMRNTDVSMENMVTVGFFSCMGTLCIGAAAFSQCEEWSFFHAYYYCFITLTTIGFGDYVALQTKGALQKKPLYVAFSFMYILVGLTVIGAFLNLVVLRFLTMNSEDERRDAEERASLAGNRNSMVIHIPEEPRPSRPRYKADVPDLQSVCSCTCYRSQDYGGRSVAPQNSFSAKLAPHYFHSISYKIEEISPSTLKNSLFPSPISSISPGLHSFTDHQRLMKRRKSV
KCNQ1 inh: inhibitors of human KCNQ1 channel, primary screen, cell-based, thallium flux, high-throughput; Potassium voltage-gated channel subfamily KQT member 1 (Homo sapiens), P51787; CHO-K1 KCNQ1, FluxOR thallium flux fluorescence; active compounds read high; B-score at 10 µM; 310,000 tested, 1.3% active;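 active = compounds whose thallium flux B-score, printed positive for inhibition, exceeds three library SD while starting fluorescence stays within three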;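 note: channel opened by potassium depolarization with thallium stimulus after 20 min compound exposure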
KCNQ1 act: potentiators or activators of KCNQ1 channel, primary screen, cell-based, thallium flux, high-throughput | CHO-K1 KCNQ1, thallium flux FluxOR fluorescence; active compounds read high | B-score at 10 µM | 310,000 tested, 0.35% active | AID 2648, 2010;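 active = fluorescence ratio B-score, a plate-corrected score, at least three library SD, with initial intensity B-score within 5 SD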
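Medium – assay buffer, equal DMSO in all wells · Material – CHO-K1 cell line with stable KCNQ1 potassium channel expression · Signal – kinetic FluxOR thallium fluorescence, 10-s 1-Hz baseline, 110-s post-stimulus read · Compound – single concentration per compound, DMSO matched to controls · Schedule – 37 °C overnight plating, 90-min dark dye load, 20-min compound pretreatment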
Each line names hits and unclear results; the compound was inactive in the other large screens. Only some compounds are listed: those with a hit (about 3.7% of all), similar ones and a draw of the others.

COc1cccc(-c2nc(NC(C)C)c3ccccc3n2)c1O	none
Cc1ccc2nsnc2c1S(=O)(=O)Nc1cccc2nsnc12	hERG protect 5.2, KCNQ1 act 11
CCCOC(=O)c1c(N)sc2c1CCC2	none
COc1ccc(S(=O)(=O)N2CCOCC2)cc1NC(=O)c1c(-c2ccccc2)noc1C	none (no result: hERG protect, Kir21 block, KCNK9 inh, KCNQ1 inh, KCNQ1 act)
N#C/C(=C\c1ccccc1[N+](=O)[O-])C(=O)NCc1ccccc1	KCNQ1 inh 6
CCC1(c2ccc(F)cc2)NC(=O)N(CC(=O)N2CCN(C(=O)c3ccco3)CC2)C1=O (centres undefined)	none (no result: hERG protect, Kir21 block, KCNK9 inh, KCNQ1 inh, KCNQ1 act)
S=c1[nH]nc(CSc2nc3ccccc3s2)n1C1CCCCC1	KCNK9 inh -7.5, KCNQ1 act 22
CCN1CCN(CCCNC(=O)c2ccc(CS(=O)c3ccc(Br)cc3)o2)CC1 (centres undefined)	none
COc1ccc(NS(=O)(=O)c2ccc(OC)c3ccccc23)cn1	Kir21 block -5.3
CC(C)=CCc1cc2c(=O)c3c(O)c4c(cc3oc2c(O)c1O)OC(C)C4(C)C (centres undefined)	KCNQ1 inh 6 (no result: KCNK3 inh)
Cc1nn(CC(=O)NCCCN2CC(C)CC(C)C2)c(=O)c2cccn12 (centres undefined)	none
Cc1ccc(Oc2ccc(OCC(=O)NC(CC(C)C)C(=O)O)cc2)cc1 (centres undefined)	hERG protect 4.9
O=C(N/N=C/c1ccc(-c2ccccc2)o1)c1ccccc1O	KCNQ1 act 8
Cc1cc(/C=N/n2c(COc3ccccc3)nc3ccccc3c2=O)c(O)c([N+](=O)[O-])c1	KCNQ1 inh 13
COCCNC(=O)c1ccc(NC(=O)C2(c3ccccc3)CCCC2)cc1	hERG protect 7.5
NC(=O)CC(NC(=O)c1ccccc1)c1ccc(N2CCC(Cc3ccccc3)CC2)c([N+](=O)[O-])c1 (centres undefined)	KCNK9 inh -6.8
COc1ccc(S(=O)(=O)NCCSc2ccc(C)cc2)cc1OC	Kir21 block -5.25
CCCCn1c(N)nc2ccccc21	hERG protect 7.5
CCCCCC/C(C)=C1/SC(=S)NC1=O	hERG protect 59, KCNQ1 act 126
CCOC(=O)c1c(C)[nH]c(C)c1C(=O)CSc1nc2ccccc2n1CCOC	none
COc1ccccc1NS(=O)(=O)c1ccc2c(c1)CCN2C(=O)CCC(=O)O	none
Cn1c(SC/C=C/c2ccccc2)nnc1-c1cccs1	none
CC1CN=C2C(C(=O)Nc3ccccc3)=C(O)CC(c3ccccc3)N21 (centres undefined)	none
COc1ccc(C2C(C(C)=O)=C(Nc3ccccc3)CC(C)(O)C2C(C)=O)cc1OC (centres undefined)	none
CS(=O)(=O)Nc1nnc(SCC(=O)N(c2ccccc2)c2ccccc2)s1	none
COc1cc(CNCc2cccc3ccccc23)cc(OC)c1	Kir21 block -4.7
Cc1ccc(S(=O)(=O)C2C(=O)N(C)C3(C)CC2c2ccccc2O3)cc1 (centres undefined)	none
Fc1ccc(C(CCNCc2cccs2)c2ccco2)cc1 (centres undefined)	Kir21 block -4.5
COc1ccc(C(=O)COC(=O)CCCC(=O)NC2CCCCC2)cc1	none
O=C(Cn1nc(-c2cccc([N+](=O)[O-])c2)c2ccccc2c1=O)NCC1CCCO1 (centres undefined)	none
C#CCn1cc[n+](CC(=O)N(C)C)c1	none
CCCCCSc1nnc2c(n1)OC(c1cccn1C)N(C(C)=O)c1ccccc1-2 (centres undefined)	KCNK9 inh -9.7
CCN(CC)CCCNc1nc2cc(OC)c(OC)cc2c2nc(-c3cccnc3)nn12	KCNQ1 inh 11
CC(C)N(Cc1ccccc1)C(=S)NCc1ccccc1	Kir21 block -4.21
COC(=O)c1ccc(NS(=O)(=O)c2ccc(S(=O)(=O)N3CCOCC3)cc2)cc1	none (no result: hERG protect, Kir21 block, KCNK9 inh, KCNQ1 inh, KCNQ1 act)
CCOC(=O)CN1NC2(CCC(C)CC2)NC1=S (centres undefined)	none
Cc1ccc(C(=O)NCCOc2ccc(Cl)cc2)cc1	none
O=C(N[C@@H](Cc1ccccc1)C(=O)OCc1ccccc1)c1nc[nH]c1C(=O)N1CCc2ccccc2C1	KCNQ1 inh 6
COc1ccc(C(CNC(=O)C(CCSC)NC(=O)c2ccccc2OC)N2CCCCC2)cc1 (centres undefined)	none
CC(=O)NC1=C(NC2CCS(=O)(=O)C2)C(=O)c2ccccc2C1=O (centres undefined)	KCNQ1 act 12
O=S(=O)(c1ccccc1)N1CCN=C1SCc1cccc(Cl)c1	none
COc1ccc(N2CCN(C(=O)CSc3ccc([N+](=O)[O-])cc3)CC2)cc1	KCNQ1 inh 8
Cc1cnn(Cc2cccnc2)c1N	none
CCOc1ccccc1NC(=O)COC(=O)CSc1ccc(Cl)cc1	none
CCCC(=O)NC1=C(Cl)C(=O)c2ccccc2C1=O	KCNK3 inh -9.3 (no result: hERG protect, Kir21 block, KCNK9 inh, KCNQ1 inh, KCNQ1 act)
Cc1ccc(CN2CCSc3ccc(C(=O)NCc4ccco4)cc32)cc1	KCNK9 inh -7.1
O=S(=O)(Nc1ccc2c(c1)OCO2)c1cccc(Br)c1	none (no result: hERG protect, Kir21 block, KCNK9 inh, KCNQ1 inh, KCNQ1 act)
COCc1ccc(C(=O)N2CCCC(C(=O)c3cccc(C(F)(F)F)c3)C2)o1 (centres undefined)	none
CCC(C(=O)Nc1cccc(S(=O)(=O)N(C)c2ccccc2)c1)c1ccccc1 (centres undefined)	KCNK3 inh -9.9 (no result: hERG protect, Kir21 block, KCNK9 inh, KCNQ1 inh, KCNQ1 act)
CC1CCN(C(=S)NC(=O)c2ccc(F)cc2)CC1	none (no result: hERG protect, Kir21 block, KCNK9 inh, KCNQ1 inh, KCNQ1 act)
Cc1ccc(NC(=O)/C=C/c2ccc(S(=O)(=O)N3CCOCC3)cc2)cc1S(=O)(=O)N(C)C	none (no result: hERG protect, Kir21 block, KCNK9 inh, KCNQ1 inh, KCNQ1 act)
COc1ccc(Br)cc1CN(C)CC(=O)Nc1cccc(S(N)(=O)=O)c1	Kir21 block -4.58
CCCN1CCC(NC(=O)Nc2ccc([N+](=O)[O-])cc2)CC1	none
CC(Sc1ccsc1[N+](=O)[O-])C(=O)NCc1ccco1 (centres undefined)	KCNK9 inh -7.68
O=C(Nc1cc([N+](=O)[O-])ccc1Cl)C(Sc1ccccc1)c1ccccc1 (centres undefined)	KCNK9 inh -7.08
O=C(NC(=S)NCCC1=CCCCC1)c1ccco1	hERG protect 30.2, KCNQ1 act 27
CCCCCN(C(=O)CCC(=O)OCC(=O)N1C(C)CCCC1C)c1c(N)n(CCCC)c(=O)[nH]c1=O (centres undefined)	none
